Measurements pooled from the literature.
Lines come from different studies, so protocols differ. ≈ marks a conversion by molar mass, not a printed value.

| SMILES | organism | assay | system | conditions | measurement | value |
| --- | --- | --- | --- | --- | --- | --- |
| Cc1ccnc2c1NC(=O)c1cccnc1N2C1CC1 | Human immunodeficiency virus 1 | viral replication | human PBMC | clinical isolate | IC90 | 242 nM |
| CC(C)CN(C[C@@H](O)[C@H](Cc1ccccc1)NC(=O)O[C@H]1CO[C@H]2OCC[C@H]21)S(=O)(=O)c1ccc(N)cc1 | Human immunodeficiency virus 1 | viral replication, inhibitor | MT2 |  | IC50 | 1.6 nM |
| COC(=O)c1cc(-c2cccc(NC(=O)Nc3c(C)cccc3C)c2)on1 | Mycolicibacterium fortuitum | microbial growth, broth dilution | ATCC6841 | 48 h | MIC | > 64 µg/mL |
| CC(C)CN(C[C@@H](O)[C@H](Cc1ccccc1)NC(=O)O[C@H]1CO[C@H]2OCC[C@H]21)S(=O)(=O)c1ccc(N)cc1 | Human immunodeficiency virus 1 | viral replication | T-lymphoid |  | IC50 | 1.6 nM |
| CC(C)CN(C[C@@H](O)[C@H](Cc1ccccc1)NC(=O)O[C@H]1CO[C@H]2OCC[C@H]21)S(=O)(=O)c1ccc(B(O)O)cc1 | Human immunodeficiency virus 1 | viral replication, inhibitor | MT2 |  | IC50 | 49 nM |
| CC(C)Nc1cccnc1N1CCN(C(=O)c2cc3cc(NS(C)(=O)=O)ccc3[nH]2)CC1 | Human immunodeficiency virus 1 | viral replication, inhibitor | human PBMC | clinical isolate | IC90 | 57.6 nM |
| CC[C@H](C)C[C@H](C)CCCCCCCCC(=O)N[C@H]1C[C@@H](O)[C@@H](NCCN)NC(=O)[C@@H]2[C@@H](O)CCN2C(=O)[C@H]([C@H](O)CCN)NC(=O)[C@H]([C@H](O)[C@@H](O)c2ccc(O)cc2)NC(=O)[C@@H]2C[C@@H](O)CN2C(=O)[C@H]([C@@H](C)O)NC1=O | Clavispora lusitaniae | microbial growth, broth dilution | MY1396 |  | MIC | 0.25 µg/mL (≈ 0.229 µM) |
| COC(=O)c1cc(-c2ccc(NC(=O)Nc3ccc(Cl)c(Cl)c3)cc2)on1 | Mycolicibacterium fortuitum | microbial growth, broth dilution | ATCC6841 | 48 h | MIC | > 64 µg/mL |
